For series [1], the target named is T1, Opioid receptor (Rattus norvegicus) (UniProt P33533+P34975+P33535). Kind of series: Displacement of [3H]naloxone from opioid receptor in rat brain after 30 mins. The class given is tissue-based. In short, it runs like this: (§1)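 Rat brain homogenate (2-mL aliquots, ca. 1 mg wet weight) incubated with […] [3H]naloxone (25 Ci/mmol) for 30 min at 25 °C, with test peptides at three to five concentrations. Each concentration run as three separate sets of duplicates. ID50 taken from log-probit plots. The relative value is expressed against natural sheep beta-endorphin.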

For series [2], the target named is T1, Opioid receptor (Rattus norvegicus). Kind of series: Displacement of [3H]naloxone from opioid receptor in rat brain after 30 mins relative to natural sheep beta-endorphin. The class given is tissue-based. In short, it runs like this: as §1
Background: Displacement assays read how much labelled ligand stays bound in the presence of the test substance.

For series [3] the target is unchanged. Kind of series: Modulation of opioid receptor in rat vas deferens assessed as inhibition of electrically evoked contractions. Type of series: tissue-based. In short, it runs like this:
(§2)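 Rat vas deferens, electrically stimulated; depression of contractions recorded over five increasing concentrations. Each concentration is the mean from six different tissues. ID50 derived from log-probit plots. The relative value and ratio are expressed against natural sheep beta-endorphin.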

The target is the same in series [4]. The series can be described thus: Modulation of opioid receptor in rat vas deferens assessed as inhibition of electrically evoked contractions relative to natural sheep beta-endorphin. Further details: scale not given: the % may be the effect or the level left. Type of series: tissue-based. In short, it runs like this:
as §2

The species named for series [5] is Cavia porcellus. The series can be described thus: Modulation of opioid receptor in guinea pig ileum assessed as inhibition of electrically evoked contractions. The class given is tissue-based. In short, it runs like this:
(§3)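 Guinea pig ileum, electrically stimulated; depression of contractions measured. Each tissue received increasing concentrations of only one compound, to avoid tachyphylaxis seen with repeat doses given 30 min apart. ID50 taken from log-probit plots of five increasing concentrations, each the mean from six tissues. The relative value is expressed against natural sheep beta-endorphin.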

For series [6], the species on record is Cavia porcellus. Kind of series: Modulation of opioid receptor in guinea pig ileum assessed as inhibition of electrically evoked contractions relative to natural sheep beta-endorphin. Type of series: tissue-based. Further details: scale not given: the % may be the effect or the level left. In short, it runs like this: as §3
Series [7] is described as follows: Retardation factor of the compound using 1-butanol-pyridine-0.6 M ammonium acetate in 0.1% aqueous acetic acid at ratio of 5:3:11 (v/v) as solvent system by partition chromatography. Type of series: physicochemical. The note with it: buffer.
Series [8] can be described thus: Retardation factor of the compound using 1-butanol-pyridine-acetic acid-water at ratio of 6.0:6.0:1.2:4.8 as solvent system by thin layer chromatography. The class given is physicochemical. Conditions: buffer.
The nature of series [9]: Retardation factor of the compound using 1-butanol-acetic acid-water at ratio of 4:3:3 as solvent system by thin layer chromatography. The class given is physicochemical. The note with it: buffer.
The nature of series [10]: Retardation factor of the compound measured at 400 V for 4 hrs by paper electrophoresis. Type of series: physicochemical.

Take BETA-ENDORPHIN [listing 1 of 2 here]: the ID50 in series [1] was found to be 10 nM; in series [3] it was 130 nM; in series [5], 27 nM. Moreover, the Activity in series [2], in series [4] and in series [6] was 100% throughout.
Turning to `CC[C@H](C)[C@H](NC(=O)[C@H](C)NC(=O)[C@H](CC(N)=O)NC(=O)[C@H](CCCCN)NC(=O)[C@H](Cc1ccccc1)NC(=O)[C@H](CC(C)C)NC(=O)[C@@H](NC(=O)[C@@H](NC(=O)[C@H](CC(C)C)NC(=O)[C@@H]1CCCN1C(=O)[C@@H](NC(=O)[C@H](CCC(N)=O)NC(=O)[C@H](CO)NC(=O)[C@H](CCCCN)NC(=O)[C@H](CCC(=O)O)NC(=O)[C@H](CO)NC(=O)[C@@H](NC(=O)[C@H](CC[S+](C)[O-])NC(=O)[C@H](Cc1ccccc1)N(C)C(=O)CNC(=O)[C@@H](C)NC(=O)[C@@H](N)Cc1ccc(O)cc1)[C@@H](C)O)[C@@H](C)O)C(C)C)[C@@H](C)O)C(=O)N[C@H](C(=O)N[C@@H](CCCCN)C(=O)N[C@@H](CC(N)=O)C(=O)N[C@@H](C)C(=O)N[C@@H](Cc1ccc(O)cc1)C(=O)N[C@@H](CCCCN)C(=O)N[C@@H](CCCCN)C(=O)NCC(=O)N[C@@H](CCC(=O)O)C(=O)O)[C@@H](C)CC` (some centres undefined), the Rf came to 0.21 in series [7], 0.42 in [8], 0.061 in series [9] and 0.47 in series [10].
The like results for BETA-ENDORPHIN [listing 2 of 2 here] were, in that order, 0.2, 0.45, 0.077 and 0.47.

These data come from ChEMBL document CHEMBL3244050, “Synthesis and biological activity of beta-endorphin and analogues. Additional evidence for multiple opiate receptors” (J Med Chem, 1978).
